Reference: publication PMC4969713 (Journal of Alzheimer's Disease, 2016)
Structures can show the parent of a compound that is named as a salt.

Key:
Type in all cases: in vivo
guinea pigs = assay: Q-T interval, guinea pigs; conditions: 10 mg/kg IP
BALB/c mice = assay: Tail suspension test; conditions: AVN-101 0.05 mg/kg IP once daily for 4 days
Method in brief: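 Test compound dissolved in saline, injected IP into BALB/c mice once daily for 4 days, last injection 5 min before tail suspension; vehicle (saline) controls; fluoxetine and desipramine 15 mg/kg IP as positive controls, last dose 30 min before test. Immobility measured; at least 8 animals per group; Student t-test.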

[1] = Pharmacokinetics in Wistar rats, IV/IP/PO; conditions: for Fabs: based on AUC0 ⟶240; for Cmax / Tmax / half-life / k el / AUC: Wistar, rat, plasma, 5 mg/kg

Cc1ccc2c(c1)c1c(n2CCc2ccccc2)CCN(C)C1 [AVN-101, 2,8-dimethyl-5-penethyl-2,3,4,5-tetra-hydro-1h-pyrido[[4,3-B]]indole hydrochloride]
increase in the QT interval over vehicle (guinea pigs): ≤ 10% | decrease in immobility time (BALB/c mice): comparable to that observed with either Fluoxetine or Desipramine | Fabs ([1]; IP 5 mg/kg): 26.3% | Fabs ([1]; PO 5 mg/kg): 8.5% | Cmax ([1]; ip): 278 ng/mL | Tmax ([1]; ip): 5 min | half-life ([1]; ip): 177 min | k el ([1]; ip): 6.5e-05 s⁻¹ | AUC ([1]; ip, AUC0 ⟶240, IP 5 mg/kg): 1900 ng·h/mL | AUC ([1]; ip, AUC0 ⟶∞, IP 5 mg/kg): 2830 ng·h/mL | Cmax ([1]; iv): 847 ng/mL | Tmax ([1]; iv): 5 min | half-life ([1]; iv): 57.5 min | k el ([1]; iv): 0.000202 s⁻¹ | AUC ([1]; iv, AUC0 ⟶240, IV 5 mg/kg): 721 ng·h/mL | AUC ([1]; iv, AUC0 ⟶∞, IV 5 mg/kg): 7530 ng·h/mL | Cmax ([1]; po): 50 ng/mL | Tmax ([1]; po): 5 min | half-life ([1]; po): 117 min | k el ([1]; po): 9.83e-05 s⁻¹ | AUC ([1]; po, AUC0 ⟶240, PO 5 mg/kg): 614 ng·h/mL | AUC ([1]; po, AUC0 ⟶∞, PO 5 mg/kg): 810 ng·h/mL
